Source: ChEMBL document CHEMBL1154063, “Facile synthesis and in vitro properties of 1-alkyl- and 1-alkyl-N-propargyl-1,2,3,4-tetrahydroisoquinoline derivatives on PC12 cells” (Eur J Med Chem, 2009)

Columns and labels:
PC-12 [1] = experiment: Cytotoxicity against rat PC12 cells assessed as effect on cell viability at 0.01 mM after 48 hrs by tetrazolium/formazan assay; assay type: cell-based; details: pc-12, 48 h, 10 µM
Outline: (§1)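 PC12 cells in log growth, seeded at 3×10^5 cells/mL in serum-containing DMEM. After 24 h, medium replaced with the derivative diluted in serum-free DMEM. After 48 h exposure, CCK-8 (WST tetrazolium) added for 4 h at 37 °C. A490 read and viability expressed as % of untreated control. Means ± S.E., n = 3-6. Dunnett test after ANOVA.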

PC-12 [2] = experiment: Cytotoxicity against rat PC12 cells assessed as effect on cell viability at 0.5 mM after 48 hrs by tetrazolium/formazan assay; details: pc-12, 48 h, 500 µM
PC-12 [3] = experiment: Induction of apoptosis in rat PC12 cells assessed as length of migrated cell nucleus at 1 mM after 3 hrs by comet assay; assay type: toxicity, cell-based; details: pc-12, 3 h, 1000 µM
Outline: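 PC12 cells (5×10^5/well in PBS(-)) exposed to 1.0 mM final compound for 3 h at 37 °C. Cells embedded in low-melt agarose, lysed 1 h at 4 °C, then alkaline unwinding 30 min. Electrophoresed at 15 V for 30 min and stained with SYBR Green. 200 cells scored per sample under fluorescence at ×200. Whole comet length measured with an ocular micrometer.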

PC-12 [4] = experiment: Cytotoxicity against rat PC12 cells assessed as effect on cell viability at 0.05 to 1 mM after 48 hrs by tetrazolium/formazan assay; assay type: cell-based; details: pc-12, 48 h, 1000 µM; outline: as §1
PC-12 [5] = experiment: Cytotoxicity against rat PC12 cells assessed as effect on cell viability at 1 mM after 48 hrs by tetrazolium/formazan assay; details: pc-12, 48 h, 1000 µM
[6] = target: T1, Amine oxidase [flavin-containing] A (Homo sapiens, UniProt P21397); experiment: Inhibition of MAOA at 100 nM after 60 mins using tyramine as substrate relative to control; parameters: scale not given: the % may be the effect or the level left; details: 1 h
T1 sequence (P21397 whole entry): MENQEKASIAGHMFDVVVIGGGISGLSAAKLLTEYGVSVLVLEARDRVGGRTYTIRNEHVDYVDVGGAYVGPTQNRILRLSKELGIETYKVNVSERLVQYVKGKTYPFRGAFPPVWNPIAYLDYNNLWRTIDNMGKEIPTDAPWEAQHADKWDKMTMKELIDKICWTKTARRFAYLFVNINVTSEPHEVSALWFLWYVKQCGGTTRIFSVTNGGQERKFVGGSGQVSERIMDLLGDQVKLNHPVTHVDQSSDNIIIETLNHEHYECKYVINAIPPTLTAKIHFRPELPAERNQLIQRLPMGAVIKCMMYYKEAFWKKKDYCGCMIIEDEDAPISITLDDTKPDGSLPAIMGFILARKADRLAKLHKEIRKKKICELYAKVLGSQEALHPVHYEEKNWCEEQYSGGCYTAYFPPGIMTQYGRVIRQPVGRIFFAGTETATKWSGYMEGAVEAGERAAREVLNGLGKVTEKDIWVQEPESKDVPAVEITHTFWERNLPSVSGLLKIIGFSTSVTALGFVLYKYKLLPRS
Outline: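 MAO-A enzyme (10 µg/mL) incubated with 0.5 mM tyramine and 100 nM compound for 60 min at 37 °C. H2O2 formed was detected with a peroxidase-coupled fluorogenic kit (ex 530/em 590 nm). Activity expressed as % of vehicle control. Means ± S.E., n = 8.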

[7] = target: T2, Amine oxidase [flavin-containing] B (Homo sapiens, UniProt P27338); experiment: Inhibition of MAOB at 100 nM after 60 mins using benylamine as substrate relative to control; parameters: scale not given: the % may be the effect or the level left; details: 1 h
T2 sequence (P27338 whole entry): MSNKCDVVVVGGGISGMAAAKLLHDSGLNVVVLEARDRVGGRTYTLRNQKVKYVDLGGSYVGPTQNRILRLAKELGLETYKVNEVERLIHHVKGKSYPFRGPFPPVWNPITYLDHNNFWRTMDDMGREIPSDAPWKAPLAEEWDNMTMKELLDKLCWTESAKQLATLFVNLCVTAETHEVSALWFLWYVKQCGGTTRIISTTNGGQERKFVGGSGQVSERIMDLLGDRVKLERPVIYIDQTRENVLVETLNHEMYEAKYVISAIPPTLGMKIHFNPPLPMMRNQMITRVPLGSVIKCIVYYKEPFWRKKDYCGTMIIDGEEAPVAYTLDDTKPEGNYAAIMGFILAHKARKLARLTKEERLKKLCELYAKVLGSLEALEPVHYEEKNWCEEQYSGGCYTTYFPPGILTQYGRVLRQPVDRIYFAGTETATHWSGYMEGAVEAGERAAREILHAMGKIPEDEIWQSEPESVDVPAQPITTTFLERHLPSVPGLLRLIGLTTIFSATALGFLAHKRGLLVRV

[8] = target: T2, Amine oxidase [flavin-containing] B; experiment: Inhibition of MAOB at 100 nM after 60 mins using tyramine as substrate relative to control; parameters: scale not given: the % may be the effect or the level left; details: 1 h

c1ccc2c(c1)CCNC2C1CCCCC1 (stereo unspecified)
Activity (PC-12 [1]): Non-toxic
Activity (PC-12 [2]): Toxic
Activity (PC-12 [3]): 120 um
Activity (PC-12 [4]): Toxic

CCCCCC1NCCc2ccccc21 (stereo unspecified)
Activity (PC-12 [5]): Toxic
Activity (PC-12 [2]): Toxic

CCCCCCC1NCCc2ccccc21 (stereo unspecified)
Activity (PC-12 [5]): Toxic
Activity (PC-12 [1]): Non-toxic
Activity (PC-12 [2]): Toxic
Activity (PC-12 [3]): 150 um
Activity (PC-12 [4]): Toxic

CCCCC1NCCc2ccccc21 (stereo unspecified)
Activity (PC-12 [5]): Toxic
Activity (PC-12 [2]): Toxic

c1ccc2c(c1)CCNC2C1CCCC1 (stereo unspecified)
Activity (PC-12 [1]): Non-toxic
Activity (PC-12 [2]): Toxic

C#CCN1CCc2ccccc2C1C (stereo unspecified)
Activity at 0.1 µM [6]: 97.5%
Activity at 0.1 µM [7]: 99.4%
Activity at 0.1 µM [8]: 101%

C#CCN1CCc2ccccc2C1C1CC1 (stereo unspecified)
Activity at 0.1 µM [6]: 96.2%
Activity at 0.1 µM [7]: 97.5%
Activity at 0.1 µM [8]: 98.4%

c1ccc2c(c1)CCNC2C1CC1 (stereo unspecified)
Activity (PC-12 [1]): Non-toxic
Activity (PC-12 [2]): Toxic

C[n+]1ccc(-c2ccccc2)cc1.[Cl-]
Activity (PC-12 [3]): 60 um

CCC1NCCc2ccccc21 (stereo unspecified)
Activity (PC-12 [5]): Toxic
Activity (PC-12 [2]): Toxic

CCCC1NCCc2ccccc21 (stereo unspecified)
Activity (PC-12 [5]): Toxic
Activity (PC-12 [2]): Toxic

c1ccc2c(c1)CCNC2C1CCC1 (stereo unspecified)
Activity (PC-12 [1]): Non-toxic
Activity (PC-12 [2]): Toxic

C#CCN(C)[C@H](C)Cc1ccccc1 [SELEGILINE]
Activity at 0.1 µM [6]: 94.2%
